Laboratory results as given in ChEMBL document CHEMBL1143976, “Synthesis of fluorine substituted pyrazolopyrimidines as potential leads for the development of PET-imaging agents for the GABAA receptors” (Bioorg Med Chem, 2008).

Experiments:
[1] = Distribution coefficient, log D by alkyl amide reversed phase method; type: physicochemical; details: octanol/water; read-out: Log D
How it was run: (§1)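 HPLC logD per European guideline; line 4 on Multisorb RP18-7 C-18 column, line 5 on Supelcosil ABZ+Plus alkyl amide column (both 250 × 4 mm). Solvent A 5% acetonitrile/20 mM ammonium acetate held 0–5 min, then solvent B 80% acetonitrile/20 mM ammonium acetate to 40, 50 or 65 min; 1 mL/min; UV detection. SD reported.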

[2] = Distribution coefficient, log D by C-18 reversed phase method; type: physicochemical; details: octanol/water; read-out: Log D; how it was run: as §1
[3] = Displacement of [3H]flunitrazepam from GABAA receptor in Sprague-Dawley rat cerebellar membrane; parameters: species or system Cerebellum
How it was run: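 Cerebella from adult female Sprague–Dawley rats (8–10 weeks) homogenised in ice-cold 50 mM Tris-HCl pH 7.4; 20,000g membrane pellet washed repeatedly. Incubated with N-methyl-[3H]flunitrazepam (~0.3 nM final) at 21 °C for 60 min; nonspecific binding defined with zolpidem. Filtered onto PEI-presoaked GF/B, scintillation counted. IC50 by nonlinear regression from 10–12 concentrations in triplicate; ≥3 independent experiments, mean ± SD.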

| SMILES | chromatographic logD [1] | chromatographic logD [2] | IC50 [3] [nM] |
| --- | --- | --- | --- |
| CC(=O)N(C)c1cccc(-c2ccnc3c(C(=O)c4ccc(F)cc4)cnn23)c1 | 2.38 | 2.34 | 53.3 |
| CC(=O)N(CCCF)c1cccc(-c2ccnc3c(C(=O)c4cccs4)cnn23)c1 | 2.38 | 2.35 | 2.78 |
| CN(CCF)c1cccc(-c2ccnc3c(C(=O)c4cccs4)cnn23)c1 | 2.69 | 2.66 | 17.8 |
| CN(C(=O)c1ccc([N+](=O)[O-])cc1)c1cccc(-c2ccnc3c(C(=O)c4cccs4)cnn23)c1 | 2.64 | 2.51 | 15.9 |
| CCC(=O)N(CCCF)c1cccc(-c2ccnc3c(C(=O)c4cccs4)cnn23)c1 |  |  | 5.26 |
| CC(=O)N(CCCCF)c1cccc(-c2ccnc3c(C(=O)c4cccs4)cnn23)c1 |  | 2.48 | 5.98 |
| CC(=O)N(CCF)c1cccc(-c2ccnc3c(C(=O)c4cccs4)cnn23)c1 |  | 2.62 | 5.71 |
| CC(C)C(=O)N(CCCF)c1cccc(-c2ccnc3c(C(=O)c4cccs4)cnn23)c1 | 2.68 | 2.55 | 37.7 |
| CC(=O)N(C)c1cccc(-c2ccnc3c(C(=O)c4cccs4)cnn23)c1 [INDIPLON] | 2.23 | 2.26 | 3.29 |
| CN(C(=O)c1ccc(F)cc1)c1cccc(-c2ccnc3c(C(=O)c4cccs4)cnn23)c1 | 2.63 | 2.64 | 14.1 |
